Laboratory results taken from ChEMBL document CHEMBL1811802, “Synthesis and significant cytostatic activity of 7-hetaryl-7-deazaadenosines” (J Med Chem, 2011).
pIC50: −log10 of the molar value. Values belong to the molecule of their own block, whether it stands above or below them.

Assays:
[1] = Cytostatic activity against human Hs578 cells after 5 days by SRB assay; type: functional; conditions: Hs578, 120 h
Outline: (§1)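 Cells seeded per line density, overnight at 37 °C; day-zero plate TCA-fixed. 5-fold serial dilutions added, 5-day incubation; TCA fixation, 0.057% SRB in 1% acetic acid 30 min, dye dissolved in 10 mM Tris pH 10.5, A500. Growth relative to day-zero and untreated; GIC50 from sigmoidal dose–response fit; mean of two independent experiments.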

[2] = tested on: PC-3; assay: Cytostatic activity against human PC3 cells after 5 days by SRB assay; type: functional; conditions: PC-3, 120 h; outline: as §1
[3] = tested on: NCI-H23; assay: Cytostatic activity against human NCI-H23 cells after 5 days by SRB assay; type: functional; conditions: NCI-H23, 120 h; outline: as §1
[4] = tested on: MT4; assay: Cytostatic activity against human MT4 cells after 5 days by SRB assay; type: functional; conditions: MT4, 120 h
[5] = Cytotoxicity against human HeLaS3 cells after 3 days by XTT assay; type: functional, cell-based; conditions: HeLa S3, 72 h
Outline: (§2)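 Suspension-grown cell lines, 3-day compound incubation; viability read by XTT metabolic assay; IC50 averaged from four independent experiments.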

[6] = tested on: CCRF-CEM; assay: Cytotoxicity against human CCRF-CEM cells after 3 days by XTT assay; type: functional, cell-based; conditions: 72 h; outline: as §2
[7] = tested on: HCT-116; assay: Cytostatic activity against human HCT116 cells after 5 days by SRB assay; type: functional; conditions: HCT-116, 120 h; outline: as §1
[8] = tested on: HL-60; assay: Cytotoxicity against human HL60 cells after 3 days by XTT assay; type: functional, cell-based; conditions: HL-60, 72 h; outline: as §2
[9] = tested on: DU-145; assay: Cytostatic activity against human DU145 cells after 5 days by SRB assay; type: functional; conditions: DU-145, 120 h; outline: as §1
[10] = biological target: Adenosine kinase (Homo sapiens, UniProt P55263); assay: Inhibition of human ADK using [3H]-adenosine by scintillation counting
Adenosine kinase, sequence (P55263 whole entry): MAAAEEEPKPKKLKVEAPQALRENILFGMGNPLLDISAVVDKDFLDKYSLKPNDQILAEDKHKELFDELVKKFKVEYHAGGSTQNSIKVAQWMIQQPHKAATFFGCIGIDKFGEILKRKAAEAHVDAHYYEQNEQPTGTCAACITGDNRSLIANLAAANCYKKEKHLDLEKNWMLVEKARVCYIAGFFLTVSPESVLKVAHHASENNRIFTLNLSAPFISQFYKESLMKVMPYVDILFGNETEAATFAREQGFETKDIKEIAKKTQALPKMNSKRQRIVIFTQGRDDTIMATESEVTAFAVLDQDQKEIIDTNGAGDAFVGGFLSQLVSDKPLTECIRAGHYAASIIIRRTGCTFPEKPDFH

[11] = Inhibition of RNA polymerase 2 in human HeLaScribe nuclear extracts after 1 hr
Outline: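 HeLaScribe nuclear extract transcription with CMV(+) template DNA, 3 mM MgCl2, 400 μM CTP/GTP/UTP, 25 μM [33P]ATP. Inhibitor preincubated 5 min at 30 °C, then 1 h at 30 °C. Products run on 6% urea–polyacrylamide gel; full-length transcript quantified; IC50 is 50% product decrease.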

[12] = tested on: HCT-15; assay: Cytostatic activity against human HCT15 cells after 5 days by SRB assay; type: functional; conditions: HCT-15, 120 h; outline: as §1
[13] = tested on: A549; assay: Cytostatic activity against human A549 cells after 5 days by SRB assay; type: functional; conditions: A549, 120 h; outline: as §1
[14] = tested on: BT-549; assay: Cytostatic activity against human BT549 cells after 5 days by SRB assay; type: functional; conditions: BT-549, 120 h; outline: as §1
[15] = tested on: BT-549; assay: Cytotoxicity against human BT549 cells after 3 days by MTT assay; type: functional, cell-based; conditions: BT-549, 72 h
[16] = tested on: L1210; assay: Cytotoxicity against mouse L1210 cells after 3 days by MTT assay; type: functional, cell-based; conditions: L1210, 72 h
[17] = tested on: HPAC; assay: Cytotoxicity against human HPAC cells after 3 days by MTT assay; type: functional, cell-based; conditions: 72 h
[18] = tested on: EL4; assay: Cytotoxicity against mouse EL4 cells after 3 days by MTT assay; type: functional, cell-based; conditions: EL4, 72 h
[19] = tested on: C6; assay: Cytotoxicity against rat C6 cells after 3 days by MTT assay; type: functional, cell-based; conditions: C6, 72 h
[20] = Cytotoxicity against human U87MG cells after 3 days by MTT assay; type: functional, cell-based, U-87MG ATCC; conditions: U-87 MG, 72 h
[21] = tested on: SK-MEL-2; assay: Cytotoxicity against human SK-MEL-2 cells after 3 days by MTT assay; type: functional, cell-based; conditions: SK-MEL-2, 72 h
[22] = tested on: BJ; assay: Cytotoxicity against human BJ cells after 3 days by MTT assay; type: cell-based; conditions: 72 h
[23] = tested on: BV-173; assay: Cytotoxicity against human BV173 cells after 3 days by MTT assay; type: functional, cell-based; conditions: BV-173, 72 h
[24] = tested on: CT26; assay: Cytotoxicity against mouse CT26 cells after 3 days by MTT assay; type: functional, cell-based; conditions: CT26, 72 h
[25] = Cytotoxicity against mouse P388D1 cells after 3 days by MTT assay; type: functional, cell-based; conditions: P388D1, 72 h
[26] = tested on: MCF7; assay: Cytotoxicity against human MCF7 cells after 3 days by MTT assay; type: functional, cell-based; conditions: MCF7, 72 h
[27] = tested on: PC-3; assay: Cytotoxicity against human PC3 cells after 3 days by MTT assay; type: functional, cell-based; conditions: PC-3, 72 h
[28] = tested on: SK-OV-3; assay: Cytotoxicity against human SKOV3 cells after 3 days by MTT assay; type: functional, cell-based; conditions: SK-OV-3, 72 h
[29] = tested on: MDA-MB-231; assay: Cytotoxicity against human MDA-MB-231 cells after 3 days by MTT assay; type: functional, cell-based; conditions: MDA-MB-231, 72 h
[30] = Cytotoxicity against human CEM-DNR-bulk cells after 3 days by MTT assay; type: functional, cell-based; conditions: 72 h
[31] = tested on: K562; assay: Cytotoxicity against human K562 cells after 3 days by MTT assay; type: functional, cell-based; conditions: K562, 72 h
[32] = tested on: HeLa; assay: Cytotoxicity against human HeLa cells after 3 days by MTT assay; type: functional, cell-based; conditions: 72 h
[33] = Cytotoxicity against human NCI-H146 cells after 3 days by MTT assay; type: functional, cell-based; conditions: NCI-H146, 72 h
[34] = tested on: K562; assay: Cytotoxicity against human paclitaxel resistant K562 cells after 3 days by MTT assay; type: functional, cell-based; conditions: K562, 72 h
[35] = tested on: HT-29; assay: Cytotoxicity against human HT-29 cells after 3 days by MTT assay; type: functional, cell-based; conditions: HT-29, 72 h
[36] = Cytotoxicity against human MES-SA cells after 3 days by MTT assay; type: functional, cell-based; conditions: 72 h
[37] = tested on: LNCaP; assay: Cytotoxicity against human LNCAP cells after 3 days by MTT assay; type: functional, cell-based; conditions: 72 h
[38] = tested on: SK-N-AS; assay: Cytotoxicity against human SK-N-AS cells after 3 days by MTT assay; type: functional, cell-based; conditions: 72 h

GI50 [3]: > 10000 nM
GI50 [9]: > 10000 nM
GI50 [7]: > 10000 nM
pIC50 [10]: < 5.00
Structure (SMILES): Nc1ncnc2c1c(-c1cccc3ccccc13)cn2[C@@H]1O[C@H](CO)[C@@H](O)[C@H]1O
GI50 [1]: > 10000 nM
pIC50 [5]: < 5.00
pIC50 [6]: < 5.00
pIC50 [8]: < 5.00

GI50 [2]: 1110 nM
GI50 [3]: 856 nM
GI50 [12]: 544 nM
GI50 [9]: 152 nM
GI50 [7]: 633 nM
GI50 [13]: 701 nM
pIC50 [10]: < 5.70
Structure (SMILES): COc1ccc(-c2cn([C@@H]3O[C@H](CO)[C@@H](O)[C@H]3O)c3ncnc(N)c23)cc1
GI50 [1]: 811 nM
GI50 [4]: 4300 nM
pIC50 [5]: < 5.00
pIC50 [6]: < 5.00
pIC50 [8]: < 5.00

GI50 [2]: 87.8 nM
GI50 [3]: 333 nM
GI50 [7]: 65.2 nM
GI50 [13]: 160 nM
GI50 [14]: 129 nM
Structure (SMILES): Nc1ncnc2c1c(-c1ccc[nH]1)cn2[C@@H]1O[C@H](CO)[C@@H](O)[C@H]1O
GI50 [1]: 113 nM
pIC50 [5]: 5.98
pIC50 [6]: 6.80
pIC50 [8]: 5.69

GI50 [2]: 4 nM
GI50 [3]: 294 nM
GI50 [12]: 3 nM
GI50 [9]: 19 nM
GI50 [7]: 48 nM
GI50 [13]: 35 nM
pIC50 [10]: < 5.70
Structure (SMILES): Nc1ncnc2c1c(-c1ccco1)cn2[C@@H]1O[C@H](CO)[C@@H](O)[C@H]1O
GI50 [1]: 17 nM
GI50 [4]: 86 nM
pIC50 [5]: 7.30
pIC50 [6]: 7.00
pIC50 [8]: 4.93

Continued, molecule first:

Structure (SMILES): Nc1ncnc2c1c(-c1c[nH]nn1)cn2[C@@H]1O[C@H](CO)[C@@H](O)[C@H]1O
GI50 [1]: 3 nM
GI50 [2]: 5 nM
GI50 [3]: 4 nM
GI50 [4]: 18 nM
pIC50 [5]: 7.05
pIC50 [6]: 7.22
GI50 [7]: 4 nM
pIC50 [8]: 6.51

Structure (SMILES): CC[C@H](C)[C@@H]1NC(=O)CNC(=O)[C@@H]2Cc3c([nH]c4cc(O)ccc34)[S+]([O-])C[C@@H](NC(=O)CNC1=O)C(=O)N[C@@H](CC(N)=O)C(=O)N1C[C@H](O)C[C@H]1C(=O)N[C@@H]([C@@H](C)[C@@H](O)CO)C(=O)N2 (stereo partly drawn) [alpha-Amanitin]
IC50 [11]: 2.2 ng/mL

Structure (SMILES): Nc1ncnc2c1c(-c1ncc[nH]1)cn2[C@@H]1O[C@H](CO)[C@@H](O)[C@H]1O
GI50 [1]: 1 nM
GI50 [2]: 1 nM
GI50 [3]: 6 nM
GI50 [4]: 49 nM
pIC50 [5]: 6.36
pIC50 [6]: 7.15
GI50 [7]: 2 nM
pIC50 [10]: < 5.30
pIC50 [8]: 7.00

Structure (SMILES): Nc1ncnc2c1c(-c1nccs1)cn2[C@@H]1O[C@H](CO)[C@@H](O)[C@H]1O
GI50 [1]: 15 nM
GI50 [2]: 42 nM
GI50 [3]: 5 nM
GI50 [4]: 42 nM
pIC50 [5]: 7.40
pIC50 [6]: 7.70
GI50 [7]: 93 nM
pIC50 [8]: 5.79

Structure (SMILES): Nc1ncnc2c1c(-c1ccco1)cn2[C@@H]1O[C@H](COP(=O)(O)OP(=O)(O)OP(=O)(O)O)[C@@H](O)[C@H]1O
pIC50 ([11]; read-out: IC50): 3.83

Structure (SMILES): Nc1ncnc2c1c(-c1cc[nH]c1)cn2[C@@H]1O[C@H](CO)[C@@H](O)[C@H]1O
GI50 [1]: 4.4 nM
pIC50 [15]: 8.22
pIC50 [16]: 7.08
pIC50 [17]: 7.17
GI50 [2]: 29 nM
pIC50 [18]: 5.03
pIC50 [19]: 5.43
GI50 [3]: 33 nM
pIC50 [20]: < 5.00
pIC50 [21]: 5.06
pIC50 [22]: 5.22
pIC50 [23]: 8.40
pIC50 [24]: 7.77
pIC50 [25]: 8.00
pIC50 [26]: 5.20
GI50 [4]: 24 nM
pIC50 [27]: < 5.00
pIC50 [28]: < 5.00
pIC50 [29]: 7.57
pIC50 [30]: 8.10
pIC50 [31]: 7.48
pIC50 [32]: 7.40
pIC50 [5]: 7.15
pIC50 [33]: < 5.00
pIC50 [6]: 6.96
pIC50 [34]: 8.05
GI50 [7]: 5.9 nM
pIC50 [35]: 5.39
pIC50 [36]: 7.09
GI50 [13]: 5.3 nM
pIC50 [10]: < 5.30
pIC50 [37]: 7.68
GI50 [14]: 8 nM
pIC50 [8]: 6.08
pIC50 [38]: < 5.00
